Source: PubChem BioAssay (several laboratories)
ADAM10 inh = inhibitors of human ADAM10. AID 720582. O14672. actives 0.62% (n = 370,000). recombinant ADAM10, EDANS/DABCYL FRET peptide cleavage, 3 h. inhibition, % at 7 µM;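 active = inhibition above a per-campaign cutoff equal to the mean of compounds falling between control-based bounds plus 3 SD, cut at about 20% in these data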;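 note: 0% = DMSO wells while the 100% control is not disclosed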
SKN-1 block = inhibitors of C. elegans SKN-1; C. elegans VP596 Pgst-4::GFP/RFP ratio, acrylamide-induced, 24 h; inhibition, % at 21.8 µM; actives 0.49% (n = 360,000); AID 624304;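 active = interference check ratio from 0.5 to 1.5 plus GFP to RFP signal ratio inhibition reaching or exceeding a fixed threshold, cut at about 30% in these data, passing the limit was not always enough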
MT1-MMP act inh = inhibitors of human MT1-MMP activation; P50281; actives 0.061% (n = 360,000); HT1080 RFP-PRO-GFP cells, GFP/RFP ratio fluorescence, overnight; percent of plate control window, DMSO zero; GFP/RFP ratio change, % at 20 µM; AID 651647;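 active = GFP/RFP ratio change of at least 30% with cell ATP level not reduced by more than half and red fluorescence within 50% of control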
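Assay system: RFP-PRO-GFP reporter HT1080 cells; read-out basis: GFP/RFP fluorescence ratio; benchmarks: DMSO wells and RFP-L50D-GFP cells; doses: 20 µM single dose, 1% DMSO; schedule: overnight cell settling, then overnight compound exposure, 37 °C, 5% CO2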
ADAM17 inh = inhibitors of human ADAM17 | P78536 | recombinant ADAM17, EDANS/DABCYL FRET peptide cleavage | inhibition, % at 6.95 µM | actives 0.83% (n = 370,000);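 active = inhibition above the mean of compounds lying between control limits plus 3 SD, set per campaign, cut at about 8.5% in these data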;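 note: 0% = DMSO-only wells as the low control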
Target sequence (P78536 215-824 limits assumed): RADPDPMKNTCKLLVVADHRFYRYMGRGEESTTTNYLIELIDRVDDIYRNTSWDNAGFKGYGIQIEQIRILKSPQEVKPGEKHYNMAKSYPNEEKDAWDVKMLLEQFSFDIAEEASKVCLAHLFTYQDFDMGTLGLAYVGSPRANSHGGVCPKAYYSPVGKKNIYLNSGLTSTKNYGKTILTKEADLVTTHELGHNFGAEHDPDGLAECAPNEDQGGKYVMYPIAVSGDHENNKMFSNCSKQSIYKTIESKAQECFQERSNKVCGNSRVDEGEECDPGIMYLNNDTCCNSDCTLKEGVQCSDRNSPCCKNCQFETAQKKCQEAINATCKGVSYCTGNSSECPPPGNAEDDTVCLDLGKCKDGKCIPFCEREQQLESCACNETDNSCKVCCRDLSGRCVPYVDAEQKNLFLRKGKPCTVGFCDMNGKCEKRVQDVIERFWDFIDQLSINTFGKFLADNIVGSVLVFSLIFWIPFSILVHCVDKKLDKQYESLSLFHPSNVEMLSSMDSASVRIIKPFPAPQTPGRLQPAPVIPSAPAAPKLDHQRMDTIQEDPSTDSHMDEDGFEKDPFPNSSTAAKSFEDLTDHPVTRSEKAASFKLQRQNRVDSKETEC
MPTP block = inhibitors of mitochondrial permeability transition pore; inhibition, % at 10 µM; actives 1.4% (n = 360,000); isolated mouse mitochondria, Ca2+ swelling absorbance, 30 min;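 active = inhibition of 50% or more, scaled per plate between neutral and stimulator controls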;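 note: 0% = DMSO wells given calcium and 100% = 1 mM EGTA wells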
NR3A LBD binder = modulates the human NR3A ligand-binding domain; NR3A LBD differential scanning fluorimetry, Tm shift; 0% = protein alone, 100% = glycine-bound protein; Tm shift relative to glycine control, % at 25 µM; actives 2.5% (n = 340,000); AID 1259313;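 active = melting temperature shift of at least 10% of the positive control shift, at one fixed dose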
ADAM10 confirm = human ADAM10 inhibition, confirmation. actives 1% (n = 2,100). shares compounds with ADAM10 inh. AID 743208. ADAM10 QFRET peptide cleavage, EDANS fluorescence. inhibition, % at 6.95 µM;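 active = inhibition above about 20% chosen separately for each screening run, limit read from the data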;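 note: 0% = DMSO wells and 100% = marimastat wells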
ADAM17 ctr = ADAM17 inhibition, counter-screen for ADAM10 exosite hits | actives 0.5% (n = 2,100) | inhibition, % at 6.95 µM | shares compounds with ADAM10 inh | ADAM17 QFRET peptide cleavage, EDANS fluorescence;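 active = mean triplicate inhibition above the solvent-only control wells' mean plus 3 SD, cut at about 12% in these data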;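 note: 0% = DMSO wells and 100% = marimastat wells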
Numbers without * were called inactive. Hits are enriched below; roughly 4.7% of the tested compounds scored in any of these assays.

For CC(=O)c1ccc(OCC(=O)N2CCN(S(=O)(=O)c3ccc(C)cc3C)CC2)cc1 the results were ADAM10 inh 83.8*, SKN-1 block 11.6, MT1-MMP act inh -0.9, ADAM17 inh 0.2, MPTP block -0.3, NR3A LBD binder 0.3, ADAM10 confirm -1.4 and ADAM17 ctr 0.1.
For CN1CCS/C1=C/C=C1/SC(=S)N(Cc2ccccc2)C1=O the results were ADAM10 inh 15.6, SKN-1 block 23.2, MT1-MMP act inh -86.7, ADAM17 inh 8.1, MPTP block 2.0 and NR3A LBD binder -3.4.
`COc1ccc(CNC(=O)C(c2ccc(C)cc2)N(Cc2cccs2)C(=O)c2ccc3c(c2)OCCO3)cc1` (configuration not stated) gave ADAM10 inh 26.1*, SKN-1 block 1.1, MT1-MMP act inh -42.2, ADAM17 inh 5.3, MPTP block 1.2, NR3A LBD binder -0.5, ADAM10 confirm 5.6 and ADAM17 ctr 1.3.
CCNC(=S)Nc1ccc(C)c(Cl)c1 was read as ADAM10 inh -0.1, SKN-1 block 5.1, MT1-MMP act inh 8.7, ADAM17 inh 0.0, MPTP block 3.7 and NR3A LBD binder -0.9.
Screening CC1(C)CC(=O)c2c(oc3cc(O)c(O)cc23)C1 returned ADAM10 inh 20.7*, SKN-1 block -17.9, MT1-MMP act inh -3.3, ADAM17 inh 2.2, MPTP block 1.2, NR3A LBD binder 0.5, ADAM10 confirm 4.0 and ADAM17 ctr 1.9.
`CSc1nnc(CSCc2ccc(Cl)cc2Cl)n1-c1ccccc1` gave ADAM10 inh 23.2*, SKN-1 block 22.6, MT1-MMP act inh -0.9, ADAM17 inh 4.8, MPTP block -1.9, NR3A LBD binder -0.1, ADAM10 confirm 0.2 and ADAM17 ctr 0.2.
For CC1CCCC(C)N1C(=C(Cl)Cl)C(=C1SCCS1)[N+](=O)[O-] (configuration not stated) the results were ADAM10 inh 21.4*, SKN-1 block -10.0, MT1-MMP act inh -3.2, ADAM17 inh 8.2, MPTP block 1.6, NR3A LBD binder -7.7, ADAM10 confirm 1.1 and ADAM17 ctr 1.0.
`Cc1cc(Cl)nc(-c2ccccc2O)n1` gave ADAM10 inh -2.6, SKN-1 block -5.6, MT1-MMP act inh 0.0, ADAM17 inh -0.7, MPTP block -1.3 and NR3A LBD binder 0.5.
Nc1cc(OC(=O)c2ccco2)nn1S(=O)(=O)c1ccc(F)cc1 was read as ADAM10 inh 60.1*, SKN-1 block 0.3, MT1-MMP act inh 2.0, ADAM17 inh 1.1, MPTP block 0.3, NR3A LBD binder -2.3, ADAM10 confirm 0.0 and ADAM17 ctr 0.5.
Screening CCc1cccc(NC(=O)COC(=O)c2c(-c3ccccc3)noc2C)c1 returned ADAM10 inh -7.9, SKN-1 block 11.2, MT1-MMP act inh -2.6, ADAM17 inh 1.0 and MPTP block 1.3.
`Cc1cc(NC(=O)CSc2nc(-c3ccc(Cl)cc3)cs2)no1` gave ADAM10 inh -4.5, SKN-1 block -13.1, MT1-MMP act inh 4.8, ADAM17 inh -3.4, MPTP block 5.4 and NR3A LBD binder -1.2.
Screening CC(=O)c1ccc(N2CCN(C(=O)c3ccc(S(=O)(=O)NCc4ccco4)cc3)CC2)cc1 returned ADAM10 inh -18.9, SKN-1 block 23.4, MT1-MMP act inh 6.3, ADAM17 inh -3.8, MPTP block 0.3 and NR3A LBD binder -10.1.
For CCc1ccc([C@H]2[C@@H]3C(=O)C[C@@H]4C(=O)N(Cc5ccccc5)C(=O)[C@@H]4[C@@H]3CN2S(=O)(=O)c2ccc(C)cc2)cc1 the results were ADAM10 inh 23.1*, SKN-1 block 1.7, MT1-MMP act inh -0.8, ADAM17 inh 3.9, MPTP block -0.8, ADAM10 confirm 6.4 and ADAM17 ctr 2.5.
O=C(CNC(=O)c1ccccc1Cl)Nc1ccc(F)cc1 was read as ADAM10 inh -0.3, SKN-1 block 4.6, MT1-MMP act inh -5.2, ADAM17 inh 4.5, MPTP block -0.5 and NR3A LBD binder -7.5.
COc1ccc(N2CCN(C(=O)CCNC(=O)c3ccc(C(C)(C)C)cc3)CC2)cc1 was read as ADAM10 inh 0.9, SKN-1 block 6.1, MT1-MMP act inh 0.0, ADAM17 inh 0.4, MPTP block -0.2 and NR3A LBD binder -0.4.
COC(=O)CN1C(=S)N(c2ccc(Cl)cc2)C(=O)C1CC(=O)Nc1ccc(F)cc1 (configuration not stated) was read as ADAM10 inh 33.6*, SKN-1 block 4.1, MT1-MMP act inh 1.2, ADAM17 inh 5.5, MPTP block 0.3, NR3A LBD binder 27.4*, ADAM10 confirm 0.5 and ADAM17 ctr -0.1.
For CCOc1cc(C(=O)NCC(C)(C)CNC(=O)c2cc(OCC)c(OCC)c(OCC)c2)cc(OCC)c1OCC the results were ADAM10 inh 21.3*, SKN-1 block -3.9, MT1-MMP act inh -2.2, ADAM17 inh 7.9, MPTP block 9.6, NR3A LBD binder -2.1, ADAM10 confirm -0.6 and ADAM17 ctr 0.1.
For Cc1ccsc1/C=N/NC(=O)c1nnn(-c2nonc2N)c1CN(C)c1ccccc1 the results were ADAM10 inh 21.8*, SKN-1 block 1.0, MT1-MMP act inh 0.8, ADAM17 inh 6.8, MPTP block -0.4, NR3A LBD binder 2.0, ADAM10 confirm 1.8 and ADAM17 ctr 0.9.
`CCCCOc1ccc(C2(C)NC(=O)NC2=O)cc1` (configuration not stated) gave ADAM10 inh -1.7, SKN-1 block 12.5, MT1-MMP act inh 0.5, ADAM17 inh -3.3, MPTP block 2.8 and NR3A LBD binder -1.2.
`CNS(=O)(=O)c1cccc(C(=O)OCc2csc(-c3ccccc3)n2)c1` gave ADAM10 inh 0.9, SKN-1 block 6.0, MT1-MMP act inh 1.4, ADAM17 inh -3.3, MPTP block 0.5 and NR3A LBD binder -18.5.
`Clc1cccc(CON/C=N/c2ncnc3sccc23)c1` gave ADAM10 inh 21.2*, SKN-1 block 3.9, MT1-MMP act inh 0.5, ADAM17 inh 6.4, MPTP block 1.0, NR3A LBD binder -4.2, ADAM10 confirm 2.2 and ADAM17 ctr 0.7.
For OC(CC1CC12c1ccccc1-c1ncccc12)(c1ccccc1)c1ccccc1 (configuration not stated) the results were ADAM10 inh 23.7*, SKN-1 block 5.9, MT1-MMP act inh -35.8, ADAM17 inh 4.0, MPTP block 0.8, NR3A LBD binder -6.1, ADAM10 confirm 6.9 and ADAM17 ctr 2.1.
